High-throughput results (PubChem BioAssay)
HTRA1 inh – blocks human HTRA1 serine peptidase | Q92743 | recombinant HTRA1, FP-rhodamine activity-based probe, fluorescence polarization | inhibition, % at 5.96 µM | 340,000 compounds, 0.5% hits | AID 504803; in the data active = inhibition above about 36%
TDP2 inh – TDP2 (human) inhibition, absorbance primary screen. O95551. recombinant TDP2, T5PNP hydrolysis, p-nitrophenol absorbance 415 nm. inhibition, % at 12.8 µM. 370,000 compounds, 0.34% hits. AID 720702;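 active = inhibition above the mean of all tested compounds plus 3 SD, set per campaign, cut at about 25% in these data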
Target sequence (O95551 whole entry, looked up): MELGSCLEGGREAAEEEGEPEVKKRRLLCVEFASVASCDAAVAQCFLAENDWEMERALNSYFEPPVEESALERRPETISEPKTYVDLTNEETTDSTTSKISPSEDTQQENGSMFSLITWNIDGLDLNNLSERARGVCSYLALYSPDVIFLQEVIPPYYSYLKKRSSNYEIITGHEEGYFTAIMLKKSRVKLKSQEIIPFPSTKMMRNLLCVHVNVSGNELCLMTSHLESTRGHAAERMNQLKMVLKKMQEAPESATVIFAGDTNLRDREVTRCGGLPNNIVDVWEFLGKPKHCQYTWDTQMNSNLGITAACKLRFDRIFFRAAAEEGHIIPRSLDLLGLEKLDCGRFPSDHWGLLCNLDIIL
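System – recombinant human TDP2 · Quantity – TDP2 enzyme at 120 nM final · Doses – single concentration, 12.8 µM nominal, with 1% DMSO · Incubation – 2 h at 37 °C · Measured by – epi absorbance of p-nitrophenol freed from T5PNP by hydrolysis · Read-out – % inhibition relative to enzyme-containing and enzyme-free wells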
TCR CD3 inh – inhibitors of human TCR-CD3 interaction | TAMRA-labeled TCR probe fluorescence, biochemical | inhibition, % at 9.4 µM | 360,000 compounds, 0.37% hits;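 also: recombinant mutant TCR 2C K166C tagged with TAMRA read by polarization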
mABHD4 FP – inhibits mouse alpha/beta hydrolase domain 4; Q8VD66; purified mABHD4, FP-Rh probe fluorescence polarization; inhibition, % at 8.92 µM; 370,000 compounds, 0.54% hits;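 active = inhibition exceeding the mean over every tested compound plus 3 SD, cut at about 30% in these data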
Target sequence (Q8VD66 whole entry, looked up, the tested form may be a part): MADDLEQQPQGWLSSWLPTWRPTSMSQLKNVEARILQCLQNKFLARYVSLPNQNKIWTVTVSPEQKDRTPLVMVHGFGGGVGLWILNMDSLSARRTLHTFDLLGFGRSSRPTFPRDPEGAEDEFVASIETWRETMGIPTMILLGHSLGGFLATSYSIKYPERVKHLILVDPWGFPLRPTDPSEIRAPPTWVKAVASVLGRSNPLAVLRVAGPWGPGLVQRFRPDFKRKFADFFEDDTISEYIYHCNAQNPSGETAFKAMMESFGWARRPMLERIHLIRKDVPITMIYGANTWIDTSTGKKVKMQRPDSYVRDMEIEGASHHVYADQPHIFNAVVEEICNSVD
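assay system = mABHD4 protein | compound dosing = single nominal dose of 8.92 µM, 0.89% DMSO final | read-out basis = percent inhibition of probe binding, normalized to plate controls | schedule = Enzyme–compound pre-incubation 45 min, then probe 60 min, both 25 °C | detection = fluorescence polarization, excitation 525 nm, emission 598 nm, BODIPY TMR filters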
PAD4 inh – PAD4 (human) enzyme inhibition; inhibition, % at 6.36 µM; 330,000 compounds, 0.41% hits; AID 485272; Q9UM07; recombinant PAD4, RCA probe fluorescence polarization;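 active = percent inhibition above a cutoff equal to the mean of all tested compounds plus 3 SD, cut at about 15% in these data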
SIAE primary – inhibitors of human sialic acid acetylesterase SIAE | Q9HAT2 | SIAE FP-Rh probe binding, fluorescence polarization | inhibition, % at 9.66 µM | 370,000 compounds, 0.69% hits;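 active = inhibition above a cutoff: mean of compounds within the control limits plus 3 SD of those, cut at about 17% in these data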
BSA TAMRA ctr – counter-screen for TCR-CD3 interaction inhibitors: BSA probe. TAMRA-labeled BSA probe fluorescence counterscreen. shares compounds with TCR CD3 inh. inhibition, % at 9.4 µM. 1,200 compounds, 10% hits. AID 652035; in the data active = inhibition above about 23%
TCR-CD3 conf – TCR-CD3 interaction inhibition, confirmation; AID 652036; 1,200 compounds, 48% hits; shares compounds with TCR CD3 inh; TAMRA-labeled TCR probe fluorescence binding assay; inhibition, % at 9.4 µM
ABHD4 confirm – ABHD4 (mouse) inhibition, FP confirmation; shares compounds with mABHD4 FP; purified mABHD4, FP-Rh probe fluorescence polarization; inhibition, % at 8.92 µM; 1,800 compounds, 55% hits;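 active = mean inhibition across replicates above the hit cutoff set in the primary screen, cut at about 30% in these data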
TDP2 inh conf – confirmation of human TDP2 inhibitors. AID 743263. shares compounds with TDP2 inh. inhibition, % at 12.8 µM. recombinant human TDP2, absorbance read-out. 1,100 compounds, 22% hits; in the data active = inhibition above about 25%
SIAE confirm – human SIAE inhibition, confirmation. shares compounds with SIAE primary. 2,300 compounds, 13% hits. SIAE FP-Rh activity-based probe, fluorescence polarization. inhibition, % at 9.66 µM;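 active = mean inhibition of the replicates above the hit cutoff set in the primary screen, cut at about 17% in these data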;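 also: inhibitors lower polarization as more probe stays unbound to SIAE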
Each line names hits and unclear results; the compound was inactive in the other large screens (follow-up assays come after a bar, where shown). Hits are enriched below; roughly 2% of the tested compounds scored in any of these assays. Rule as the data show it, unless noted: active = inhibition above about 19%; inactive = the rest.

COc1ccc(-n2c(=S)[nH]c3ccc(C)cc3c2=O)cc1	mABHD4 FP 32.5 (no result: PAD4 inh) | ABHD4 confirm inactive
Cc1ccccc1-n1c(O)c(C=NCCN2CCOCC2)c(=O)[nH]c1=O	none
COC(=O)C1=C(c2ccc(OCc3ccccc3)cc2)C[C@@H]2CC[C@H]1N2C(=O)NCc1ccccc1OC	none (no result: PAD4 inh)
COC(=O)C1=C(c2ccc(F)cc2F)C[C@@H]2CC[C@H]1N2C(=O)NCCOc1ccccc1	none
O=P(C(Cl)Cl)(N1CCOCC1)N1CCOCC1	TDP2 inh 30.1 | TDP2 inh conf inactive
O=c1cccc2n1CC1CC2CN(c2ncnc3c2cnn3-c2ccccc2)C1 (stereo not drawn)	none
N/C(=N\N=C/c1ccc(-c2ccc(O)c(C(=O)O)c2)o1)N[N+](=O)[O-]	TDP2 inh 28.4, mABHD4 FP 35.2 | ABHD4 confirm 42.4 | TDP2 inh conf inactive
Cc1cc(N2CCNC[C@H]2C)ccc1N1CCN[C@H](C)C1	none (no result: HTRA1 inh, PAD4 inh)
CC(=O)N1CCN(c2ccc(N=Cc3c(O)n(-c4ccc(Cl)cc4)c(=O)[nH]c3=O)cc2)CC1	mABHD4 FP 41.5 | ABHD4 confirm inactive
O=[N+]([O-])c1ccc(NCc2ccccc2)c2nonc12	TCR CD3 inh 66.2, mABHD4 FP 53.2, SIAE primary 37.2 (no result: HTRA1 inh) | BSA TAMRA ctr 98.9 | TCR-CD3 conf 81.3 | ABHD4 confirm 79.1 | SIAE confirm 29.2
O=C(O)c1cccc2c1NC(c1cccc([N+](=O)[O-])c1)C1CC(Sc3ccccc3[N+](=O)[O-])C(Cl)C21 (stereo not drawn)	mABHD4 FP 29.6 (no result: PAD4 inh) | ABHD4 confirm 54.6
O=C(N/N=C/c1c(O)n(Cc2ccc(F)cc2)c(=S)[nH]c1=O)c1ccncc1	mABHD4 FP 31.9 | ABHD4 confirm 36.9
O=CC(Br)P(=O)(N1CCOCC1)N1CCOCC1 (stereo not drawn)	none (no result: HTRA1 inh)
CN1C(=O)C(=Cc2ccccc2Oc2ccc(Cl)c(F)c2)C(=O)N(C)C1=O	TDP2 inh 25.1 | TDP2 inh conf inactive
COC(=O)C1=C(c2ccc(OCc3ccccc3)cc2)C[C@@H]2CC[C@H]1N2C(=O)NCc1ccc(OC)c(OC)c1	mABHD4 FP 46.0 | ABHD4 confirm 58.0
O=C1/C(=C/c2ccncc2)N2CCC1CC2	none
CN1CCC(c2c[nH]c3ccccc23)C1 (stereo not drawn)	TCR CD3 inh 22.6 | BSA TAMRA ctr inactive | TCR-CD3 conf inactive
Clc1cccc(N2Cc3cc(-c4ccccc4)ccc3-n3nncc3C2)c1	none (no result: HTRA1 inh, PAD4 inh)
O=C1NC(=O)N(c2ccccc2)C(=O)/C1=C\c1ccc([N+](=O)[O-])s1	none (no result: HTRA1 inh)
COc1cc2c(cc1O)[C@@H]1Cc3ccc(OC)c(O)c3CN1CC2	TDP2 inh 53.6 | TDP2 inh conf 37.8
CCCN1CCC2(CC1)NC(CO)(CO)CO2	none
CN1C(=O)NC(=O)/C(=C/c2ccc([N+](=O)[O-])s2)C1=O	TDP2 inh 24.9 | TDP2 inh conf inactive
O=C1NCN(c2ccccc2)C12CCN(C(c1cc3ccccc3o1)c1nnnn1-c1ccc3c(c1)OCCO3)CC2 (stereo not drawn)	none (no result: HTRA1 inh, PAD4 inh)
O=c1[nH]c(=O)n(CCC2=CCCCC2)c(O)c1/C=N/Nc1ccccc1	none
CN1CCc2cc(O)cc3c2[C@H]1Cc1ccc(O)c(O)c1-3	mABHD4 FP 57.2 | ABHD4 confirm inactive
Cc1cccc(N=Cc2c(O)n(-c3ccccc3C)c(=O)[nH]c2=O)c1	none
COc1ccc(OC)c(N2C(=O)NC(=O)/C(=C\c3ccc([N+](=O)[O-])s3)C2=O)c1	TDP2 inh 28.4 | TDP2 inh conf inactive
Cn1cccc1/C=C1/C(=O)NC(=S)N(Cc2ccc(F)cc2)C1=O	HTRA1 inh 45.0, mABHD4 FP 49.2 | ABHD4 confirm 57.2
CCCCn1c(NC(=O)c2ccc(Br)o2)c(C(=O)OCC)c2nc3ccccc3nc21	TDP2 inh 64.7, PAD4 inh 71.8 | TDP2 inh conf 72.7
CNC(=O)Oc1cccc(-c2cn3cc(OC(=O)NC)ccc3n2)c1	mABHD4 FP 40.4, SIAE primary 17.1 | ABHD4 confirm inactive | SIAE confirm inactive
COC(=O)C1=C(c2ccc(-c3ccccc3)c(F)c2)C[C@@H]2CC[C@H]1N2C(=O)NCc1ccco1	none
COP(=O)(OC)C1(O)C(=O)Nc2ccc(Br)cc21 (stereo not drawn)	none
CCC(c1nnnn1C1CCCC1)N1CCC2(CC1)C(=O)NCN2c1ccccc1 (stereo not drawn)	none (no result: HTRA1 inh, PAD4 inh)
CCN1CCN(c2ccc(N)cc2)CC1	TDP2 inh 32.5 | TDP2 inh conf inactive
CCN(CC)c1ccc(N=Cc2c(O)n(-c3ccc(OC)cc3)c(=O)[nH]c2=O)cc1	mABHD4 FP 38.0 | ABHD4 confirm inactive
Cc1ccccc1-n1c(O)c(C=Nc2ccc(N(C)C)cc2)c(=O)[nH]c1=O	mABHD4 FP 39.6 | ABHD4 confirm inactive
Cc1ccc2[nH]c(=S)n(-c3cccnc3)c(=O)c2c1	none (no result: HTRA1 inh)
O=C(N/N=C/C1C(=O)NC(=S)N(c2ccccc2)C1=O)c1cc(Br)c(O)c(Br)c1 (stereo not drawn)	mABHD4 FP 41.7 | ABHD4 confirm 48.0
CN1CCN(c2ccc(N)cc2)CC1	none
COc1cc2c3cc1Oc1cc(ccc1O)C[C@@H]1c4c(cc(OC)c(O)c4Oc4ccc(cc4)C[C@H]3N(C)CC2)CCN1C	none
O=c1[nH]c(=O)n(CCC2=CCCCC2)c(O)c1/C=N/Nc1cccc2ccccc12	mABHD4 FP 33.3 | ABHD4 confirm inactive
COCCCN=Cc1c(O)[nH]c(=S)[nH]c1=O	none
Cc1cc(OCC(=O)NCc2ccncc2)c2c3c(c(=O)oc2c1)CCC3	TDP2 inh 25.9 | TDP2 inh conf inactive
O=C(N/N=C/c1c(O)n(Cc2ccco2)c(=O)[nH]c1=O)c1ccccc1O	TCR CD3 inh 40.7, mABHD4 FP 31.1 | BSA TAMRA ctr inactive | TCR-CD3 conf 39.9 | ABHD4 confirm 32.0
CCCCn1c(N)c(C(=O)NCCN2CCOCC2)c2nc3ccccc3nc21	none
